Activity calls are given as the source filed them. The rule behind the calls is not given here.
What was measured:
[1] = molecular target: Acetylcholinesterase (Electrophorus electricus, UniProt O42275); assay: Inhibition of electric eel AChE using acetylthiocholine iodide as substrate preincubated for 2 mins followed by substrate addition and measured after 2 mins by Ellman's method
[2] = Selectivity index, ratio of IC50 for electric eel AChE to IC50 for equine serum BChE
How it was run: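 Electric eel AChE (Type VI-S) and equine serum BuChE (Type VI-S) were each assayed by the Ellman method, with IC50 as mean ± SEM of three experiments. Selectivity index was calculated as IC50(AChE)/IC50(BuChE).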

[3] = molecular target: Cholinesterase (Equus caballus) (UniProt P81908); assay: Potency index, ratio of donepezil IC50 to compound IC50 for equine serum BChE
[4] = molecular target: Amyloid-beta precursor protein (Homo sapiens) (UniProt P05067); assay: Inhibition of self-induced human amyloid beta (1 to 42) aggregation at 25 uM after 24 hrs by thioflavin-T based fluorescence assay relative to control
How it was run: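 Thioflavin T fluorescence assay of self-induced Aβ1-42 aggregation, with test compound present at 25 μM and resveratrol as the positive control. Inhibition is given in percent as mean ± SD of at least three independent experiments.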

[5] = system: SH-SY5Y; assay: Neurotoxicity against human SH-SY5Y cells assessed as decrease in cell viability at 1 to 10 uM after 24 hrs by MTT assay; type: toxicity, cell-based
How it was run: (§1)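 Cytotoxicity assay: SH-SY5Y cells were incubated with compound at 1, 2.5, 5 or 10 μM for 24 h. Viability was determined by MTT and expressed as percent of control, mean ± SD of 3 independent experiments.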

[6] = molecular target: Cholinesterase (Equus caballus, UniProt P81908); assay: Inhibition of equine serum BChE using butyrylthiocholine iodide as substrate preincubated for 2 mins followed by substrate addition and measured after 2 mins by Ellman's method
How it was run: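 Equine serum BuChE (Type VI-S) inhibition measured by the Ellman method. IC50 is the inhibitor concentration giving 50% enzyme inactivation, reported as mean ± SEM of three experiments.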

[7] = Neurotoxicity against human SH-SY5Y cells assessed as cell viability at 2.5 uM after 24 hrs by MTT assay relative to control; type: toxicity, cell-based; conditions: read-out: Activity; how it was run: as §1
[8] = system: SH-SY5Y; assay: Neuroprotective activity against amyloid beta (1 to 42)-induced neurodegeneration in human SH-SY5Y cells assessed as increase in cell viability at 1 uM after 48 hrs by MTT assay; type: functional, cell-based
How it was run: (§2)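 SH-SY5Y neuroblastoma cells were exposed to Aβ1-42 (30 μM) for 48 h, with or without compound at 1 or 5 μM. Viability was measured by MTT assay against Aβ1-42-only and untreated controls. Data are mean ± SEM of three experiments, each run in triplicate.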

[9] = Neurotoxicity against human SH-SY5Y cells assessed as cell viability at 1 uM after 24 hrs by MTT assay relative to control; type: toxicity, cell-based; conditions: read-out: Activity; how it was run: as §1
[10] = system: SH-SY5Y; assay: Neuroprotective activity against H2O2-induced oxidative stress in human SH-SY5Y cells assessed as cell viability at 1 uM after 24 hrs by MTT assay (reference value: 57.2%); type: functional; conditions: read-out: Activity
How it was run: (§3)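 SH-SY5Y cells were treated with H₂O₂ (300 μM) for 24 h, with compound (1 or 5 μM) co-treated. Viability was read by MTT and compared with H₂O₂-only and untreated controls. Data are mean ± SEM of three experiments, each run in triplicate.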

[11] = system: SH-SY5Y; assay: Neuroprotective activity against okadaic acid-induced cell death in human SH-SY5Y cells assessed as increase in cell viability at 1 uM after 24 hrs by MTT assay; type: functional, cell-based
[12] = system: SH-SY5Y; assay: Neuroprotective activity against H2O2-induced oxidative stress in human SH-SY5Y cells assessed as cell viability at 5 uM after 24 hrs by MTT assay (reference value: 57.2%); type: functional; conditions: read-out: Activity; how it was run: as §3
[13] = Neurotoxicity against human SH-SY5Y cells assessed as cell viability at 5 uM after 24 hrs by MTT assay relative to control; type: toxicity, cell-based; conditions: read-out: Activity; how it was run: as §1
[14] = system: SH-SY5Y; assay: Neuroprotective activity against okadaic acid-induced cell death in human SH-SY5Y cells assessed as cell viability at 1 uM after 24 hrs by MTT assay (reference value: 53.1%); type: functional; conditions: read-out: Activity
[15] = system: SH-SY5Y; assay: Neuroprotective activity against amyloid beta (1 to 42)-induced neurodegeneration in human SH-SY5Y cells assessed as cell viability at 1 uM after 48 hrs by MTT assay (reference value: 54.2%); type: functional; conditions: read-out: Activity; how it was run: as §2
[16] = system: SH-SY5Y; assay: Neuroprotective activity against amyloid beta (1 to 42)-induced neurodegeneration in human SH-SY5Y cells assessed as cell viability at 5 uM after 48 hrs by MTT assay (reference value: 54.2%); type: functional; conditions: read-out: Activity; how it was run: as §2
[17] = Neurotoxicity against human SH-SY5Y cells assessed as cell viability at 10 uM after 24 hrs by MTT assay relative to control; type: toxicity, cell-based; conditions: read-out: Activity; how it was run: as §1
[18] = system: SH-SY5Y; assay: Neuroprotective activity against amyloid beta (1 to 42)-induced neurodegeneration in human SH-SY5Y cells assessed as increase in cell viability at 1 to 5 uM after 48 hrs by MTT assay; type: functional, cell-based; how it was run: as §2

Sequence of Cholinesterase (P81908 whole entry): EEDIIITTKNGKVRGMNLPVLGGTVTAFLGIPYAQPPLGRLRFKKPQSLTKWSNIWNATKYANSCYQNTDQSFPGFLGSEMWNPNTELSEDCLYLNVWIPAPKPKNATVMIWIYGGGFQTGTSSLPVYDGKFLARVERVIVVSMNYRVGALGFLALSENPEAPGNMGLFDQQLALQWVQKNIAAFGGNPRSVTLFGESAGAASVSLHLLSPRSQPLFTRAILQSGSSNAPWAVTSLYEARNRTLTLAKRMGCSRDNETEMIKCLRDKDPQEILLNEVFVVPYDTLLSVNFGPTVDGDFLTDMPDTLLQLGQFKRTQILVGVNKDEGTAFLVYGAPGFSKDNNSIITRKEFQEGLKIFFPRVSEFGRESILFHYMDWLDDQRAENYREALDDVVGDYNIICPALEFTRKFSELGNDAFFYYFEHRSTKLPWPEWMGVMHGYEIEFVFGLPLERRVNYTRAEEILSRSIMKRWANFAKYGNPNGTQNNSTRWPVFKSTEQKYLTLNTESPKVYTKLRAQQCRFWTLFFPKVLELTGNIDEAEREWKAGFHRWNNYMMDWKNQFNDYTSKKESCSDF
Sequence of Amyloid-beta precursor protein (Homo sapiens) (P05067 whole entry): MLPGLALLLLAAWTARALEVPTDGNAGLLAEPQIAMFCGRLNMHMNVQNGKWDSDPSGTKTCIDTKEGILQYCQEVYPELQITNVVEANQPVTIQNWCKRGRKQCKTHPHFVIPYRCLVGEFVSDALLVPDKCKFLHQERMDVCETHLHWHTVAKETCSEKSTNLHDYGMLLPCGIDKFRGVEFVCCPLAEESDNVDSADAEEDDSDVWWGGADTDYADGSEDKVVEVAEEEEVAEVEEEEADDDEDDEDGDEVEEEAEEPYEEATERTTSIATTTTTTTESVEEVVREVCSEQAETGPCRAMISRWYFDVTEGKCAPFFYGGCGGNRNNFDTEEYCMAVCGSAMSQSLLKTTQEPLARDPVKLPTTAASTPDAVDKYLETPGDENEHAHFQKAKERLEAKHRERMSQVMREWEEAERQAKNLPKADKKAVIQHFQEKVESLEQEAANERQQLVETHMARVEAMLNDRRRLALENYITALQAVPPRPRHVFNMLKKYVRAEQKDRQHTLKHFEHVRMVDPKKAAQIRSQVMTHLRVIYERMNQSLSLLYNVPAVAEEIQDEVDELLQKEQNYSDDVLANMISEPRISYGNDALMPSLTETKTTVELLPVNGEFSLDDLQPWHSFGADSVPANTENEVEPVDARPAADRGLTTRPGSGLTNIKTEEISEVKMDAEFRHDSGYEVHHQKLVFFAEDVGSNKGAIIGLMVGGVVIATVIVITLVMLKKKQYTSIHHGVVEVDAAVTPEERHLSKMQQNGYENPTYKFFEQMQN
Sequence of Acetylcholinesterase (O42275 whole entry): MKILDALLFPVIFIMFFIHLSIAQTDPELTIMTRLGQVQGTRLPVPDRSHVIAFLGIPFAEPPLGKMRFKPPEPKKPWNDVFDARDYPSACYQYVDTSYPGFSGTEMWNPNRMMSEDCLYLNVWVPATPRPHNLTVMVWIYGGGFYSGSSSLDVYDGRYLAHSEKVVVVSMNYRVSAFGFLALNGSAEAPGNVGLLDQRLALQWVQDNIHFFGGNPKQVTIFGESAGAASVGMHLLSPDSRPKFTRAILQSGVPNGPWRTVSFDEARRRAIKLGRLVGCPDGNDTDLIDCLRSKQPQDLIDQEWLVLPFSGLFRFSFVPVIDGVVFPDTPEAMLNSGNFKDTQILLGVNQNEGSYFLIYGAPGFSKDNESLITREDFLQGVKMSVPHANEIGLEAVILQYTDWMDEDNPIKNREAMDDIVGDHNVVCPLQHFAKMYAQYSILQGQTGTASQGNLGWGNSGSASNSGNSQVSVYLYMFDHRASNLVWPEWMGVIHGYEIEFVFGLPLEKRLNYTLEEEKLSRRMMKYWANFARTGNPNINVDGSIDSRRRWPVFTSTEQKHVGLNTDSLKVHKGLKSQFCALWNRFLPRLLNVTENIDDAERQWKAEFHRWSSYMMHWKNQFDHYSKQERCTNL
Sequence of Cholinesterase (Equus caballus) (P81908 whole entry): as the sequence (P81908 whole entry) above

Compound | IC50 ([1]; read-out: IC50) [µM] | Ratio IC50 [2] | inhibition [4] | IC50 ([6]; read-out: IC50) [µM] | IC50 [1] | IC50 [6] | also measured
COC(=O)c1cc2c3ccccc3n(CCCN3CCN(CCCn4c5ccccc5c5cc(C(=O)OC)nc(C)c54)CC3)c2c(C)n1 | 11.2 | 16 | inactive | 0.7 |  |  | Ratio IC50 [3]: 4; Activity [5]: Toxic
COC(=O)C1Cc2c([nH]c3ccccc23)C(C)N1C(=O)CCN(C)CCN(C)CCC(=O)N1C(C(=O)OC)Cc2c([nH]c3ccccc23)C1C (centres undefined) | 18 | 10.6 | 82.7% | 1.7 |  |  | viability at 24 h, 2.5 µM [7]: 92.8%; Activity [8]: Active; viability at 24 h, 1 µM [9]: 106%; viability at 1 µM [10]: 100%; Activity [11]: Active; viability at 5 µM [12]: 42.1%; viability at 24 h, 5 µM [13]: 92.4%
COC(=O)C1Cc2c([nH]c3ccccc23)C(C)N1C(=O)CN1CCN(CC(=O)N2C(C(=O)OC)Cc3c([nH]c4ccccc34)C2C)CC1 (centres undefined) |  | inactive | 50.8% | 20.9 | Not Active |  | 
COC(=O)C1Cc2c([nH]c3ccccc23)C(C)N1C(=O)CN(C)CCN(C)CC(=O)N1C(C(=O)OC)Cc2c([nH]c3ccccc23)C1C (centres undefined) | 39.8 | 4.3 | 72.3% | 9 |  |  | Activity [5]: Toxic
COC(=O)C1Cc2c([nH]c3ccccc23)C(C)N1C(=O)CCN1CCN(CCC(=O)N2C(C(=O)OC)Cc3c([nH]c4ccccc34)C2C)CC1 (centres undefined) | 19.9 |  | 65.6% |  |  |  | viability at 24 h, 2.5 µM [7]: 99.9%; viability at 24 h, 1 µM [9]: 103%; viability at 1 µM [10]: 82.2%; viability at 1 µM [14]: 97.1%; viability at 5 µM [12]: 76%; viability at 1 µM [15]: 95.4%; viability at 24 h, 5 µM [13]: 102%; viability at 5 µM [16]: 85.4%; viability at 24 h, 10 µM [17]: 90.9%
COC(=O)C1Cc2c([nH]c3ccccc23)C(c2ccccc2)N1C(=O)CCN1CCN(CCC(=O)N2C(C(=O)OC)Cc3c([nH]c4ccccc34)C2c2ccccc2)CC1 (centres undefined) | 488 | 85.6 | 41.9% | 5.7 |  |  | 
COC(=O)c1cc2c3ccccc3n(CCCN(C)CCN(C)CCCn3c4ccccc4c4cc(C(=O)OC)nc(-c5ccccc5)c43)c2c(-c2ccccc2)n1 | 147 | 184 | 25.4% | 0.8 |  |  | viability at 24 h, 2.5 µM [7]: 93.2%; Activity [18]: inactive; viability at 24 h, 1 µM [9]: 98.2%; viability at 24 h, 5 µM [13]: 93.7%
COC(=O)C1Cc2c([nH]c3ccccc23)C(c2ccccc2)N1C(=O)CN(C)CCN(C)CC(=O)N1C(C(=O)OC)Cc2c([nH]c3ccccc23)C1c1ccccc1 (centres undefined) | 64 | 4.4 | 65.1% | 14.6 |  |  | 
COC(=O)c1cc2c([nH]c3ccccc32)c(-c2ccccc2)n1 |  | inactive |  |  | Not Active | Not Active | 
COC(=O)c1cc2c3ccccc3n(CCCN3CCN(CCCn4c5ccccc5c5cc(C(=O)OC)nc(-c6ccccc6)c54)CC3)c2c(-c2ccccc2)n1 |  | inactive |  |  | Not Active | Not Active | 
COC(=O)C1Cc2c([nH]c3ccccc23)CN1C(=O)CCN(C)CCN(C)CCC(=O)N1Cc2[nH]c3ccccc3c2CC1C(=O)OC (centres undefined) | 25.4 | 0.9 | 59.2% | 27 |  |  | 
COC(=O)C1Cc2c([nH]c3ccccc23)CN1 (centres undefined) |  | inactive |  |  | Not Active | Not Active | 
COC(=O)c1cc2c3ccccc3n(CCCCN(C)CCN(C)CCCCn3c4ccccc4c4cc(C(=O)OC)nc(C)c43)c2c(C)n1 | 9.6 | 6.4 | 65.5% | 1.5 |  |  | Activity [5]: Toxic
COC(=O)c1cc2c([nH]c3ccccc32)c(C)n1 |  | inactive |  |  | Not Active | Not Active | 
COC(=O)c1cc2c3ccccc3n(CCCCN3CCN(CCCCn4c5ccccc5c5cc(C(=O)OC)nc(-c6ccccc6)c54)CC3)c2c(-c2ccccc2)n1 |  | inactive |  |  | Not Active | Not Active | 
COC(=O)c1cc2c3ccccc3n(CCCCN(C)CCN(C)CCCCn3c4ccccc4c4cc(C(=O)OC)nc(-c5ccccc5)c43)c2c(-c2ccccc2)n1 | 15.7 | 8.7 | 71.5% | 1.8 |  |  | Activity [5]: Toxic
COC(=O)C1Cc2c([nH]c3ccccc23)C(C)N1 (centres undefined) |  | inactive |  |  | Not Active | Not Active | 
COC(=O)c1cc2c3ccccc3n(CCCN(C)CCN(C)CCCn3c4ccccc4c4cc(C(=O)OC)nc(C)c43)c2c(C)n1 | 99.1 | 6.4 | inactive | 15.4 |  |  | 
COC(=O)C1Cc2c([nH]c3ccccc23)C(C)N1C(=O)CCCN1CCN(CCCC(=O)N2C(C(=O)OC)Cc3c([nH]c4ccccc34)C2C)CC1 (centres undefined) | 44.2 | 15.8 | 85.7% | 2.8 |  |  | viability at 24 h, 2.5 µM [7]: 99.1%; Activity [8]: Active; viability at 24 h, 1 µM [9]: 98.6%; viability at 1 µM [10]: 90.4%; viability at 1 µM [14]: 101%; viability at 5 µM [12]: 85.5%; viability at 24 h, 5 µM [13]: 101%; viability at 24 h, 10 µM [17]: 90.8%
COC(=O)C1Cc2c([nH]c3ccccc23)C(c2ccccc2)N1C(=O)CCCN1CCN(CCCC(=O)N2C(C(=O)OC)Cc3c([nH]c4ccccc34)C2c2ccccc2)CC1 (centres undefined) |  | inactive |  |  | Not Active | Not Active | 
COC(=O)C1Cc2c([nH]c3ccccc23)CN1C(=O)CN1CCN(CC(=O)N2Cc3[nH]c4ccccc4c3CC2C(=O)OC)CC1 (centres undefined) |  | inactive |  |  | Not Active | Not Active | 
COC(=O)c1cc2c3ccccc3n(CCCCN3CCN(CCCCn4c5ccccc5c5cc(C(=O)OC)nc(C)c54)CC3)c2c(C)n1 | 11.6 | 1.2 | inactive | 9.7 |  |  | 
COC(=O)C1Cc2c([nH]c3ccccc23)C(c2ccccc2)N1 (centres undefined) |  | inactive |  |  | Not Active | Not Active | 
